{"source": "ChEMBL document CHEMBL1148976", "about": "“Hypoxia-inducible factor-1 activation by (-)-epicatechin gallate: potential adverse effects of cancer chemoprevention with high-dose green tea extracts” (J Nat Prod, 2004)", "key": {"T47D [1]": {"tested_on": "T47D", "experiment": "Induction of HIF1 activation in human T47D cells expressing pTK-HRE-luc gene under normoxic condition at 100 uM after 16 hrs by luciferase reporter assay relative to control", "type": "cell-based", "how_it_was_run": "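T47D cells transiently co-transfected by electroporation with pTK-HRE3-luc (50 μg mL−1) and pRL-TK (5 μg mL−1). Compound at 100 μM under normoxia (5% CO2:95% air, 37 °C) for 16 h. Dual luciferase read-out, firefly normalized to Renilla, expressed as fold over control. pGL3-Control transfected cells run as counter-check.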"}, "[2]": {"target": "Hypoxia inducible factors; HIF-1-alpha, HIF-2-alpha (Homo sapiens) (UniProt Q16665+Q99814)", "experiment": "Inhibition of hypoxia-induced HIF1 activation in human T47D cells expressing pTK-HRE-luc gene at 100 uM by luciferase reporter assay", "type": "cell-based", "how_it_was_run": "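T47D cells co-transfected by electroporation with pTK-HRE3-luc and pRL-TK. Compound at 100 μM, then hypoxia (1% O2). Dual luciferase read-out, firefly normalized to Renilla. Value is % inhibition of hypoxic HIF-1 activation. pGL3-Control reporter cells used as specificity control.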"}, "T47D [3]": {"tested_on": "T47D", "experiment": "Induction of VEGF mRNA expression in human T47D cells under normoxic condition at 100 uM after 16 hrs by RT-PCR", "type": "functional, cell-based", "how_it_was_run": "(§1)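 T47D cells, pretreated 30 min, then 16 h under normoxia or hypoxia (1% O2). Total RNA extracted immediately after treatment, checked by absorbance and agarose gel. Target mRNA measured by quantitative real-time RT-PCR, normalized to 18S rRNA, relative expression by ΔΔCT method. Mean ± SD from one representative experiment in triplicate.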"}, "T47D [4]": {"tested_on": "T47D", "experiment": "Induction of GLUT1 mRNA expression in human T47D cells under normoxic condition at 100 uM after 16 hrs by RT-PCR", "type": "functional, cell-based", "how_it_was_run": "as §1"}, "T47D [5]": {"tested_on": "T47D", "experiment": "Induction of CDKN1A mRNA expression in human T47D cells under normoxic condition at 100 uM after 16 hrs by RT-PCR", "type": "functional, cell-based", "how_it_was_run": "as §1"}, "T47D [6]": {"tested_on": "T47D", "experiment": "Inhibition of hypoxia-induced VEGF mRNA expression in human T47D cells at 100 uM after 16 hrs by RT-PCR", "type": "functional, cell-based", "how_it_was_run": "as §1"}, "T47D [7]": {"tested_on": "T47D", "experiment": "Inhibition of hypoxia-induced GLUT1 mRNA expression in human T47D cells at 100 uM after 16 hrs by RT-PCR", "type": "functional, cell-based", "how_it_was_run": "as §1"}, "[8]": {"target": "Hypoxia-inducible factor 1-alpha (Homo sapiens) (UniProt Q16665)", "sequence (Q16665 whole entry, looked up)": "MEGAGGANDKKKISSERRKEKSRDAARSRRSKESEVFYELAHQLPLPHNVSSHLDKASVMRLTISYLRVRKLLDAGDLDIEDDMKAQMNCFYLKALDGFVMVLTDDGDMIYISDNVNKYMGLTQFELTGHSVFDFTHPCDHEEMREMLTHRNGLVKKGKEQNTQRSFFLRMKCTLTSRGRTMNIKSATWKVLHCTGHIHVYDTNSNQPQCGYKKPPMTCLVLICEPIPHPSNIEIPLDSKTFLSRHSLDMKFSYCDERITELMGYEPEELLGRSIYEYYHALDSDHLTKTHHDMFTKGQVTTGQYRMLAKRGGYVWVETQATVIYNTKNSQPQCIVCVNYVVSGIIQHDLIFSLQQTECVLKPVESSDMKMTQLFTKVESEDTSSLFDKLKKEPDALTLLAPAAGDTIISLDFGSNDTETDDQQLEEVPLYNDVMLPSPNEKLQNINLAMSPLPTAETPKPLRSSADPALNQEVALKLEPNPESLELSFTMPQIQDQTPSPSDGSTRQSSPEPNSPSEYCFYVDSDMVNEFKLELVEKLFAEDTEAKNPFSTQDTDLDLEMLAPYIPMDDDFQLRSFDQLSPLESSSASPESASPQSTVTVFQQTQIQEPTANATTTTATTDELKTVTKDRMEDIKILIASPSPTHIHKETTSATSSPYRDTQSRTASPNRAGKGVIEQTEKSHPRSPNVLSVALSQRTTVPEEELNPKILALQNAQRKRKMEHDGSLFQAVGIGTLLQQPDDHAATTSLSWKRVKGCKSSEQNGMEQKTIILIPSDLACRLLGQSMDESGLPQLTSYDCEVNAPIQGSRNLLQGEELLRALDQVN", "experiment": "Induction of HIF1alpha protein in human T47D cells under normoxic condition at 100 uM after 4 hrs by Western blot analysis", "type": "cell-based", "how_it_was_run": "(§2)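 T47D cells (10 million per 100 mm plate, 10% FBS DMEM/F12) are plated and left overnight. Test compound, with or without iron salt, ascorbate or Trolox, is added for 30 min at 37 °C. Cells then stand 4 h under normoxia (5% CO2:95% air) or hypoxia (5% CO2:1% O2:94% N2). Nuclear extracts are probed for HIF-1α and HIF-1β by Western blot.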"}, "[9]": {"target": "Aryl hydrocarbon receptor nuclear translocator (Homo sapiens) (UniProt P27540)", "sequence (P27540 whole entry)": "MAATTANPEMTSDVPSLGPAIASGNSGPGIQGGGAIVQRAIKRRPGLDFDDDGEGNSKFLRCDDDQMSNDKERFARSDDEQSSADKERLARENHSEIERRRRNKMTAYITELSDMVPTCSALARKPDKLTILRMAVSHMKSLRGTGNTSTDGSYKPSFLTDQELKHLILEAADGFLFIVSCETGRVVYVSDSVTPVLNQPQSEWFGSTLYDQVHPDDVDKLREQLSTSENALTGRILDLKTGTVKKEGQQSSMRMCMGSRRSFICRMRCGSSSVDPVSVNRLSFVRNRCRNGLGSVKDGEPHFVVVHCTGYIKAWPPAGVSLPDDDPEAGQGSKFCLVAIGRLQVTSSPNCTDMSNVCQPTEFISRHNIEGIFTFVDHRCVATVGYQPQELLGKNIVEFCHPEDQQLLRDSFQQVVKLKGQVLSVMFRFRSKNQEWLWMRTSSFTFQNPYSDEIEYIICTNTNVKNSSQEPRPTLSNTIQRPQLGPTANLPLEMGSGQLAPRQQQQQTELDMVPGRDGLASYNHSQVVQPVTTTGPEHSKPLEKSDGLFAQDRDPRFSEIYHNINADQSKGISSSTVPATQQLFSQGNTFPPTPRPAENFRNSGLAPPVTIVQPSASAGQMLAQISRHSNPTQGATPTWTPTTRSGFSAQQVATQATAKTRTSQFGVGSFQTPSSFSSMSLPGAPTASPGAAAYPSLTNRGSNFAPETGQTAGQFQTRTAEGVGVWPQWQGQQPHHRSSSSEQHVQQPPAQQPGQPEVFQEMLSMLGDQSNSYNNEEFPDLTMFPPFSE", "experiment": "Induction of HIF1beta protein in human T47D cells under normoxic condition at 100 uM after 4 hrs by Western blot analysis", "type": "cell-based", "how_it_was_run": "as §2"}, "[10]": {"target": "Hypoxia-inducible factor 1-alpha (Homo sapiens) (UniProt Q16665)", "experiment": "Inhibition of hypoxia-induced increase in HIF1alpha protein in human T47D cells at 100 uM after 4 hrs by Western blot analysis", "type": "cell-based", "how_it_was_run": "as §2"}, "T47D [11]": {"tested_on": "T47D", "experiment": "Increase in HIF1alpha mRNA expression in human T47D cells under normoxic condition at 100 uM after 16 hrs by RT-PCR", "type": "functional, cell-based", "how_it_was_run": "as §1"}, "T47D [12]": {"tested_on": "T47D", "experiment": "Decrease in hypoxia-induced HIF1alpha mRNA expression in human T47D cells at 100 uM after 16 hrs by RT-PCR", "type": "functional, cell-based", "how_it_was_run": "as §1"}, "T47D [13]": {"tested_on": "T47D", "experiment": "Induction of HIF1 activation in human T47D cells under normoxic condition at 100 uM in presence of 300 uM iron(2)", "type": "cell-based", "how_it_was_run": "(§3)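 T47D cells transiently co-transfected by electroporation with pTK-HRE3-luc (50 μg mL−1) and pRL-TK (5 μg mL−1). Read-out is dual luciferase, with firefly normalized to Renilla. Incubation runs 16 h under normoxia. Iron salt or ascorbate is added with test compound (100 μM). Data come from one representative experiment in quadruplicate, mean ± SD, p <0.05 versus control.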"}, "[14]": {"target": "Hypoxia-inducible factor 1-alpha (Homo sapiens) (UniProt Q16665)", "experiment": "Induction of HIF1alpha protein in human T47D cells under normoxic condition at 100 uM after 4 hrs by Western blot analysis in presence of 300 uM iron(2)", "type": "cell-based", "how_it_was_run": "as §2"}, "[15]": {"target": "Hypoxia-inducible factor 1-alpha (Homo sapiens) (UniProt Q16665)", "experiment": "Induction of HIF1alpha protein in human T47D cells under normoxic condition at 100 uM after 4 hrs by Western blot analysis in presence of 100 uM iron(2)", "type": "cell-based", "how_it_was_run": "as §2"}, "[16]": {"target": "Aryl hydrocarbon receptor nuclear translocator (Homo sapiens) (UniProt P27540)", "experiment": "Induction of HIF1beta protein in human T47D cells under normoxic condition at 100 uM after 4 hrs by Western blot analysis in presence of 300 uM iron(2)", "type": "cell-based", "how_it_was_run": "as §2"}, "T47D [17]": {"tested_on": "T47D", "experiment": "Induction of HIF1 activation in human T47D cells under normoxic condition at 100 uM in presence of 50 uM iron(3)", "type": "cell-based", "how_it_was_run": "as §3"}, "[18]": {"target": "Hypoxia-inducible factor 1-alpha (Homo sapiens) (UniProt Q16665)", "experiment": "Induction of HIF1alpha protein in human T47D cells under normoxic condition at 100 uM after 4 hrs by Western blot analysis in presence of 150 uM iron(3)", "type": "cell-based", "how_it_was_run": "as §2"}, "T47D [19]": {"tested_on": "T47D", "experiment": "Induction of HIF1 activation in human T47D cells under normoxic condition at 100 uM in presence of 150 uM iron(3)", "type": "cell-based", "how_it_was_run": "as §3"}, "[20]": {"target": "Aryl hydrocarbon receptor nuclear translocator (Homo sapiens) (UniProt P27540)", "experiment": "Induction of HIF1beta protein in human T47D cells under normoxic condition at 100 uM after 4 hrs by Western blot analysis in presence of 150 uM iron(3)", "type": "cell-based", "how_it_was_run": "as §2"}, "T47D [21]": {"tested_on": "T47D", "experiment": "Induction of HIF1 activation in human T47D cells under normoxic condition at 100 uM by luciferase reporter gene assay in presence of ascorbate", "type": "cell-based", "how_it_was_run": "as §3"}, "[22]": {"target": "Hypoxia-inducible factor 1-alpha (Homo sapiens) (UniProt Q16665)", "experiment": "Induction of HIF1alpha protein in human T47D cells under normoxic condition at 100 uM after 4 hrs by Western blot analysis in presence of ascorbate", "type": "cell-based", "how_it_was_run": "as §2"}, "[23]": {"target": "Aryl hydrocarbon receptor nuclear translocator (Homo sapiens) (UniProt P27540)", "experiment": "Induction of HIF1beta protein in human T47D cells under normoxic condition at 100 uM after 4 hrs by Western blot analysis in presence of ascorbate", "type": "cell-based", "how_it_was_run": "as §2"}, "[24]": {"target": "Hypoxia-inducible factor 1-alpha (Homo sapiens) (UniProt Q16665)", "experiment": "Induction of HIF1alpha protein in human T47D cells under normoxic condition at 100 uM after 4 hrs by Western blot analysis in presence of trolox", "type": "cell-based", "how_it_was_run": "as §2"}, "[25]": {"experiment": "Aqueous stability of the compound", "type": "physicochemical", "conditions": "buffer", "how_it_was_run": "(§4)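 Compound added at 100 μM final in serum-free DMEM/F12 with Pen/Strep to medium with 5% FBS, with or without T47D cells, 30 min, then hypoxia (1% O2) 16 h. Other samples: cell-free medium with or without antibiotics. Conditioned medium extracted; normal-phase TLC on silica gel G with UV254 indicator, UV254 quenching read-out. Extraction control: compound mixed with medium immediately before extraction.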"}, "[26]": {"experiment": "Chemical stability in DMEM/F12 medium in presence of fetal calf serum", "type": "physicochemical", "conditions": "cattle", "how_it_was_run": "as §4"}, "T47D [27]": {"tested_on": "T47D", "experiment": "Induction of HIF1 activation in human T47D cells under normoxic condition at 100 uM in presence of 100 uM iron(2)", "type": "cell-based", "how_it_was_run": "as §3"}}, "note": "The source made the active and inactive calls. The calls are words filed in the database; no cut-off is given here.", "data": [{"smiles": "O=C(O[C@@H]1Cc2c(O)cc(O)cc2O[C@@H]1c1ccc(O)c(O)c1)c1cc(O)c(O)c(O)c1", "values": [{"measurement": "fold change (FC)", "setting": "T47D [1]", "value": 16.8}, {"measurement": "inhibition", "setting": "[2]", "value": 79, "unit": "%"}, {"measurement": "Activity", "setting": "T47D [3]", "value": "Active"}, {"measurement": "Activity", "setting": "T47D [4]", "value": "Active"}, {"measurement": "Activity", "setting": "T47D [5]", "value": "Active"}, {"measurement": "Activity", "setting": "T47D [6]", "value": "inactive"}, {"measurement": "Activity", "setting": "T47D [7]", "value": "inactive"}, {"measurement": "Activity", "setting": "[8]", "value": "Active"}, {"measurement": "Activity", "setting": "[9]", "value": "inactive"}, {"measurement": "Activity", "setting": "[10]", "value": "Active"}, {"measurement": "Activity", "setting": "T47D [11]", "value": "inactive"}, {"measurement": "Activity", "setting": "T47D [12]", "value": "inactive"}, {"measurement": "Activity", "setting": "T47D [13]", "value": "inactive"}, {"measurement": "Activity", "setting": "[14]", "value": "inactive"}, {"measurement": "Activity", "setting": "[15]", "value": "inactive"}, {"measurement": "Activity", "setting": "[16]", "value": "Active"}, {"measurement": "Activity", "setting": "T47D [17]", "value": "inactive"}, {"measurement": "Activity", "setting": "[18]", "value": "inactive"}, {"measurement": "Activity", "setting": "T47D [19]", "value": "inactive"}, {"measurement": "Activity", "setting": "[20]", "value": "Active"}, {"measurement": "Activity", "setting": "T47D [21]", "value": "inactive"}, {"measurement": "Activity", "setting": "[22]", "value": "inactive"}, {"measurement": "Activity", "setting": "[23]", "value": "Active"}, {"measurement": "Activity", "setting": "[24]", "value": "Active"}]}, {"smiles": "Cc1c(C)c2c(c(C)c1O)CCC(C)(C(=O)O)O2", "note": "(configuration not stated)", "values": [{"measurement": "Activity", "setting": "[8]", "value": "inactive"}, {"measurement": "Activity", "setting": "[9]", "value": "inactive"}]}, {"smiles": "O=C(O[C@@H]1Cc2c(O)cc(O)cc2O[C@@H]1c1cc(O)c(O)c(O)c1)c1cc(O)c(O)c(O)c1", "note": "[EPIGALOCATECHIN GALLATE]", "values": [{"measurement": "fold change (FC)", "setting": "T47D [1]", "value": 3.6}, {"measurement": "Activity", "setting": "[2]", "value": "inactive"}, {"measurement": "Stability", "setting": "[25]", "value": "Unstable"}, {"measurement": "Stability", "setting": "[26]", "value": "Unstable"}]}, {"smiles": "CC(=O)N(O)CCCCCNC(=O)CCC(=O)N(O)CCCCCNC(=O)CCC(=O)N(O)CCCCCN", "values": [{"measurement": "Activity", "setting": "T47D [13]", "value": "inactive"}, {"measurement": "Activity", "setting": "T47D [27]", "value": "inactive"}]}]}
